From PMC3525873 (British Journal of Pharmacology, 2012)

Legend:
[1] = target: STIM1/Orai1-mediated SOCE (Rattus norvegicus, UniProt Q5M848); test: Fura-2 Ca2+ re-addition, thapsigargin-depleted native RBL-2H3 cells; type: cell-based
Procedure, shortened: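 Native RBL-2H3 cells were loaded with 2 μM Fura-2-AM for 45 min and perfused in Ca2+-free extracellular solution at room temperature. Stores depleted with 1 μM thapsigargin for 5 min. Test compound present ≥5 min before and throughout. Ca2+ entry evoked by 2 mM Ca2+ re-addition; 340/380 nm ratio read (510 nm emission). Inhibition expressed as % of control peak entry. IC50 by 4-parameter logistic fit; 3–5 experiments, 29–80 cells.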

[2] = target: CRAC currents in native RBL-2H3 cells (Rattus norvegicus, UniProt Q5M848); test: Patch-clamp of CRAC currents in native RBL-2H3 cells; type: cell-based
Procedure, shortened: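 Whole-cell recording of native RBL-2H3 cells at room temperature. Stores depleted passively by 20 mM EGTA in the Cs-methanesulphonate pipette solution (pH 7.2). Bath contained 20 mM CaCl2 (pH 7.4). Ramps from −90 to +90 mV over 1 s, holding +30 mV. Test compound at 3 μM, pre-incubated or applied acutely. Net current (minus basal) read at −85 mV 300 s after break-in; n ≥ 6 cells.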

TRPC5 = target: T1, TRPC5 (Homo sapiens, UniProt Q9UL62); test: Fura-2 Ca2+ entry in HEK293 cells overexpressing YFP-TRPC5; type: cell-based
T1 sequence (Q9UL62 1-973): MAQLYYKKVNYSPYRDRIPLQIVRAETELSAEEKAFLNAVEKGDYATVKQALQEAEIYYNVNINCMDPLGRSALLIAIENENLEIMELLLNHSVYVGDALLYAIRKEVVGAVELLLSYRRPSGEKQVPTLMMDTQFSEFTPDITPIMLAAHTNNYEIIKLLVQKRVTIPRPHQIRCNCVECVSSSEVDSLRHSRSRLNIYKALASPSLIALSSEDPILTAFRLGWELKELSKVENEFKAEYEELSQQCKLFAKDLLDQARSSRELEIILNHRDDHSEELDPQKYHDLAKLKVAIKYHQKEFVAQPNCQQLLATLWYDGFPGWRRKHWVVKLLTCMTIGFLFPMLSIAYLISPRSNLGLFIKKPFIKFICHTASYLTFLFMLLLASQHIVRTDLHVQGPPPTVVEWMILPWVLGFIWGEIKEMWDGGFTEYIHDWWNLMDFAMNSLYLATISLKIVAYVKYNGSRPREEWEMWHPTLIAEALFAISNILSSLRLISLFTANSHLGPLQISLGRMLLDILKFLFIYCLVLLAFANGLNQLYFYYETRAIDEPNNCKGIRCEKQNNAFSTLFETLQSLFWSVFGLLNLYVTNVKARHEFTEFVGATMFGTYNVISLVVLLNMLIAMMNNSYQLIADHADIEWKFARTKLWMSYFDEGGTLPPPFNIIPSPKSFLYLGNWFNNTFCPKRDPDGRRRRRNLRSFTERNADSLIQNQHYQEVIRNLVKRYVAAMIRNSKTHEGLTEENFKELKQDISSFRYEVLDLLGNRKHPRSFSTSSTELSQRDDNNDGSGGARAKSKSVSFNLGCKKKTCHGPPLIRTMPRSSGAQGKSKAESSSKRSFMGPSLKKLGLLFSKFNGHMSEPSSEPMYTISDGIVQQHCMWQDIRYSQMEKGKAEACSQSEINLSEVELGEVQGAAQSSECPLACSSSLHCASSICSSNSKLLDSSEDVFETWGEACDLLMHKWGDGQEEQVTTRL

TRPC6 = target: T2, TRPC6 (Mus musculus, UniProt Q61143); test: Fura-2 Ca2+ entry in HEK293 cells overexpressing GFP-TRPC6; type: cell-based, murine
T2 sequence (Q61143 1-930): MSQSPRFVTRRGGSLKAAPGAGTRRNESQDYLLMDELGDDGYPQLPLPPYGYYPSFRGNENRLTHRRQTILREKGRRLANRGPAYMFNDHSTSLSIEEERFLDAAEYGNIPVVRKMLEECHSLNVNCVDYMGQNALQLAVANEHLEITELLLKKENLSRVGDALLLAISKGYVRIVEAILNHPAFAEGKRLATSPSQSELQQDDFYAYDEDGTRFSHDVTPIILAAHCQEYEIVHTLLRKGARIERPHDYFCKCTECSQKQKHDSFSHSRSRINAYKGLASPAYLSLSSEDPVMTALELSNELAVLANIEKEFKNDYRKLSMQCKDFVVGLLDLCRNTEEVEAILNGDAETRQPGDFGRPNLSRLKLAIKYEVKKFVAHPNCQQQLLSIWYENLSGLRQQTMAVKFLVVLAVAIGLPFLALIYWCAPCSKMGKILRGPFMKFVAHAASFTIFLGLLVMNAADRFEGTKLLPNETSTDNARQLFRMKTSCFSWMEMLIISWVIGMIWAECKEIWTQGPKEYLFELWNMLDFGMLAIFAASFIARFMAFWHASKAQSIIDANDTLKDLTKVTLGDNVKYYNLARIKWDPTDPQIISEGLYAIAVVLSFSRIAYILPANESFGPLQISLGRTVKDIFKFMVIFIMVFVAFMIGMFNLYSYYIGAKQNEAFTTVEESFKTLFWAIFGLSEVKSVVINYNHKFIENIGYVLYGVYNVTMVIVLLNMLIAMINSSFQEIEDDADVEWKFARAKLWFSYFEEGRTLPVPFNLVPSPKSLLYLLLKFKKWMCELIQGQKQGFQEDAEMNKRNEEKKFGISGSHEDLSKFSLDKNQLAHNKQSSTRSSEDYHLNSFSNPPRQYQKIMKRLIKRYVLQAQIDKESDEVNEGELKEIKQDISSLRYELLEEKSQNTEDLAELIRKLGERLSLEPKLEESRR

STIM1/Orai1-mediated SOCE, sequence (Q5M848 whole entry, the tested form may be a part): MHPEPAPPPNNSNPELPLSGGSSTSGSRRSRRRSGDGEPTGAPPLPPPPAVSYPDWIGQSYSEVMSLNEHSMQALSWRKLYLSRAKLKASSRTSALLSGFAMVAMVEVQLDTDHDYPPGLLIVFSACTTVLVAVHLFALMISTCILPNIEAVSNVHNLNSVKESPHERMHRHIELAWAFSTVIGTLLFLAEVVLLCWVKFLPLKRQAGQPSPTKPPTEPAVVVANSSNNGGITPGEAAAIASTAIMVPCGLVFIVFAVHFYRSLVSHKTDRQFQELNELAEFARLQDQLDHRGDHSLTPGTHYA
CRAC currents in native RBL-2H3 cells, sequence (Q5M848 whole entry): as the sequence (Q5M848 whole entry, the tested form may be a part) above

## Cc1ccc(S(=O)(=O)Nc2ccc(-n3nc(C(F)(F)F)cc3C(F)(F)F)cc2)cc1 [Pyr10, N-(4-(3,5-bis(trifluoromethyl)-1H-pyrazole-1-yl)phenyl)-4-methylbenzenesulfonamide]
[1]; 3 μM
  Reduction of Ca2+ entry (Orai-mediated): 30%
[2]; RBL-2H3, read-out: Inhibition of CRAC currents
  inhibition at 3 µM: ~50%
TRPC5
  IC50: > 10 µM
TRPC6
  IC50: > 10 µM

## O=C(Nc1ccc(-n2nc(C(F)(F)F)cc2C(F)(F)F)cc1)c1ccncc1F [Pyr6, N-(4-(3,5-bis(trifluoromethyl)-1H-pyrazole-1-yl)phenyl)-3-fluoroisonicotinamide]
[1]; RBL-2H3 SOCE vs TRPC3 ROCE
  Higher potency in SOCE model than in TRPC3-ROCE model, orders of magnitude: 1.58 OM
[1]; ratio of IC50 values, RBL-2H3 SOCE vs TRPC3 ROCE
  Higher potency in SOCE model than in TRPC3-ROCE model: 37 fold
[2]; 3 μM pre-incubation
  Effect on CRAC Ca2+ entry-mediating conductance: completely inhibiting CRAC currents
TRPC5
  IC50: > 10 µM
TRPC6
  IC50: > 10 µM
